Yeast lifespan up = yeast lifespan extension; S. cerevisiae growth with nicotinamide, OD615; deaD strain in restrictive glucose medium; inhibition of the nicotinamide effect, % at 10 µM; hit rate 0.68% among 130,000; AID 775;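 active = inhibition above a set limit, placed 3 SD over the median of all compounds, cut at about 26% in these data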;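 also: 0% = nicotinamide-treated wells and 100% = cells grown without nicotinamide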
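Buffer or medium: CSMM-D glucose medium, restrictive; test system: modified budding yeast, DeaD strain; compound: single dose 10 µM compound, 0.25% DMSO; schedule: culture preincubation 4 h, compound exposure 48 h, both 30 °C; detection: optical density (absorbance) at 615 nm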
BB579 growth dn = chemicals that inhibit yeast BB579 growth in restrictive medium (lifespan-shortening candidates). S. cerevisiae BB579 growth, OD615, 48 h. hit rate 0.51% among 140,000. inhibition, % at 10 µM;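 active = inhibition above a set limit, 3 SD over the mean compound inhibition, cut at about 44% in these data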
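Test system: Saccharomyces cerevisiae DeaD strain BB579, replicative lifespan model yeast | Buffer or medium: Restrictive CSMM-D medium | Doses: One dose, 10 µM compound with 0.25% DMSO | Incubation: 48 h exposure, 30 °C | Detection: Culture absorbance at 615 nm | Control set: Amphotericin B at 10 µg/mL as positive control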
RAM network inh = blocks the yeast RAM network. S. cerevisiae dse1pr::URA3 reporter, 5-FOA growth OD615, 2 d; analog-sensitive cbk1-as2 kinase mutant strain. inhibition, % at 50 µM. hit rate 1.8% among 190,000;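 active = inhibition above a set limit, 3 SD over mean compound inhibition, cut at about 8.4% in these data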;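 also: 0% = DMSO-only wells with no growth and 100% = 10 µM 1-NA-PP1 full growth; inhibition rescues growth on 5-FOA so higher OD means more RAM inhibition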
WT yeast gro inh = growth inhibition of WT yeast, mitochondrial fusion screen; hit rate 2.1% among 190,000; AID 1362; inhibition, % at 10 µM; mitochondrial fusion phenotypic screen, WT strain; in the data active = inhibition above about 58%; tested in S. cerevisiae
The depositor's hits bear a star; · = no result shown. Only some compounds are listed: those with a hit (about 4.3% of all), similar ones and a draw of the others.

SMILES	Yeast lifespan up	BB579 growth dn	RAM network inh	WT yeast gro inh
N#C/C(=C(/O)COC(=O)c1ccc(C#N)cc1)c1nc2ccccc2s1	6	-62	4	-10
Cc1ccccc1C(=O)OC1OC(=O)C(Cl)=C1N1CCOCC1 (centres undefined)	0	-7	1	-9
CCN1/C(=C/C(C)=C/c2sc3ccccc3[n+]2CC)Sc2ccccc21	·	·	0	89
COc1ccc(-c2csc(C3=C(O)CN(C(C)C)C3=N)n2)cc1OC	·	·	3	-5
CCOC(=O)c1cn(-c2nc(-c3ccc(Cl)c(Cl)c3)cs2)c2c(F)c(N3CCOCC3)c(F)cc2c1=O	-5	-40	9.7*	-24
CCn1c(SCC(=O)NCc2ccccc2)nnc1-c1cccnc1	·	·	0	-6
Cc1cc(=O)oc2cc(OCc3ccc(C(=O)OCC(=O)Nc4ccccc4OC(F)F)cc3)ccc12	1	5	3	-8
CCC(C)c1ccc(OCCn2cc(/C=N/NC(=O)CSc3nnc(C)s3)c3ccccc32)cc1 (centres undefined)	-9	-73	6	6
CCSc1nc2ccccc2c(=O)n1-c1c(C)n(C)n(-c2ccccc2)c1=O	·	·	3	-1
O=C(c1ccco1)N1CCN(c2ncnc3c2nnn3Cc2ccccc2Cl)CC1	·	-28	-1	17
O=C(CCSc1ccc(Cl)cc1)NC1CCCCC1	-17	-10	2	-15
COC(=O)C1=C(C(=O)OC)C(c2cc(Br)ccc2O)c2sc(=O)[nH]c2S1 (centres undefined)	61*	-16	1	19
OCCNC1=NCCN1	-17	-35	1	-6
O=C(C[n+]1cn(C(F)F)c2ccccc21)c1ccc(OC(F)F)cc1	·	·	3	71*
CCOC(=O)C1=C(C)Nc2sc(C(=O)c3ccc(F)cc3)c(N)c2C1c1ccc(C(=O)OC)cc1 (centres undefined)	6	-24	8	87*
COc1cc(OC)nc(Oc2ccccc2C(=O)Oc2ccccc2Cl)n1	4	-93	3	62*
O=C(c1cnn2c(C(F)F)cc(-c3ccccc3)nc12)N1CCc2ccccc2C1	·	·	2	78*
O=C(Nc1ccccc1)OC1CC2CC1C1CCCC21 (centres undefined)	·	·	1	80*
CC1CCCCN1S(=O)(=O)c1coc(C(N)=O)c1 (centres undefined)	-10	45*	4	-5
C/C(=N\NC(=O)c1cccnc1)c1cc(C)oc1C	6	3	1	-8
Cc1cc(C(=O)COC(=O)CC2Sc3ccccc3NC2=O)c(C)n1-c1ccccc1 (centres undefined)	-2	-33	3	49
Cc1sc2nc(C3CC3)nc(SCC(=O)N3CCc4ccccc4C3)c2c1C	-4	-21	2	53
Cc1ccccc1NC(=O)C(=Cc1ccc(C(=O)O)cc1)C(=O)Nc1ccccc1C	·	·	11*	-12
Cc1ccc(S(=O)(=O)N(CC(=O)Nc2ccccc2C(=O)O)c2ccc(Cl)cc2)cc1	·	·	8.5*	9
CCCn1c(C)cc(C(=O)CSc2nc3ccccc3c(=O)n2Cc2ccco2)c1C	-3	-17	9.3*	-58
SMILES	Yeast lifespan up	BB579 growth dn	RAM network inh	WT yeast gro inh
Cc1ccc(-c2[nH]nc(N)c2N=Nc2ccccc2C)cc1	-38	52*	2	-1
Oc1ccccc1NCC(O)Cn1ccc2ccccc21 (centres undefined)	5	50*	0	58
Clc1ccc(COc2ccccc2CNCc2cccnc2)cc1	49*	-14	2	9
Cc1cc(CNC(=O)c2ccc3c(c2)OCO3)c2ccccc2n1	·	·	3	4
CCN(c1ccccc1)c1nc2ccsc2c(=O)s1	-14	-24	8.5*	56
CCOC(=O)c1nn(-c2cccc(OC)c2)c2nc(CC)c(C#N)c(=O)n12	4	-30	8.4*	-10
Nc1ccc(C(=O)OCc2ccncc2)cc1[N+](=O)[O-]	·	·	1	17
CCOC(=O)c1cnc(SC)nc1Oc1cccc(NS(=O)(=O)c2ccc(Cl)cc2)c1	7	-62	9.2*	0
CCc1nnc(NC(=O)Cc2ccc(Br)cc2)s1	·	·	-1	-21
Clc1ccc(CN2CCN(c3ccccc3)CC2)cn1	·	·	0	2
Cc1ccc(C(C)C)c(OCc2nnc(SCC(=O)Nc3ncc(C)s3)n2C)c1	8	-73	8.6*	-12
CCOc1ccc2[nH]c(=O)c(CN(Cc3ccco3)Cc3nnnn3Cc3ccccc3)cc2c1	-24	-26	3	-2
Cc1ccc(N=Nc2c(C)[nH]n(C(N)=S)c2=O)cc1C	-6	-19	1	60*
Cc1ccc(NC(=O)Cn2cc(S(=O)(=O)c3ccc(F)cc3)c(=O)c3cc(F)ccc32)cc1	2	-24	8.5*	-3
COc1cccc(C(C)NC(=S)NCc2ccc(Cl)cc2)c1 (centres undefined)	·	·	0	66*
CCOP(=O)(c1ccccc1)c1nc(-c2ccccc2Cl)oc1N1CCCCC1 (centres undefined)	·	-24	5	66*
CCOc1ccc(N2C(=O)c3ccc(C(=O)OCc4c(C)noc4C)cc3C2=O)cc1	-5	-23	3	12
CCC(CC)NC(=O)CO/N=C/c1ccccc1OC(F)F	1	-19	0	-7
CCn1ncc(C2=NOC(C(=O)Nc3c(C)n(C)n(-c4ccccc4)c3=O)C2)c1C (centres undefined)	-11	48*	1	9
O=C(Nc1ccc([N+](=O)[O-])cc1)Nc1ccc(OC(F)F)c(Cl)c1	-2	-54	5	84*
O=C(c1cnn2c(C(F)F)cc(C3CC3)nc12)N1CCCC1	107*	-4	-1	-3
CCN(CC)c1ccc(/C=C2/C(=O)c3ccc(C(=O)O)cc3C2=O)cc1	9	-43	9.9*	-3
O=C(CCCSc1nc2ccccc2[nH]1)Nc1nnc(C2CC2)s1	·	·	2	-8
COc1ccc(/C=N/OCC(=O)NC(c2ccccc2)c2ccccc2)cc1OC	3	-19	3	-3
C=CCn1c(-c2cc3cccc(OC)c3o2)n[nH]c1=S	·	·	0	17
SMILES	Yeast lifespan up	BB579 growth dn	RAM network inh	WT yeast gro inh
C=CCNc1nc(Nc2ccc([N+](=O)[O-])cc2)nc(OCC)n1	0	-26	3	-3
O=C1C2C3C=CC(C3=C(c3ccccc3)c3ccccc3)C2C(=O)N1CCO (centres undefined)	-12	-20	2	27
CCc1nnc(NC(=O)CSc2n[nH]c(-c3ccccc3O)n2)s1	·	·	5	-3
O=S(=O)(c1ccccc1)c1ncc(C(F)(F)F)cc1Cl	·	·	9.8*	-33
C=CCSC1=N/C(=C\c2sccc2C)C(=O)S1	-20	-62	9.4*	2
CC1=C/C(=N\Nc2ccccc2[N+](=O)[O-])CC(C)(C)C1	-1	-43	6	64*
Cc1cccc(/C(N)=N/OC(=O)c2ccc(F)cc2)c1	-10	95*	-1	-11
CCOC(=O)C(=CNc1ccc2c(c1)nnn2-c1ccc(Cl)cc1)C(=O)OCC	5	-49	1	2
COc1ccc(NC(=O)COC(=O)c2cc(SC)ccc2Cl)c(OC)c1	-2	-2	6	8
